Shown are actives, neighbours in structure and some others; about 2.9% of the full set was active somewhere.
Kir21 inh: inhibitors of mouse Kir2.1 inward-rectifier potassium channel | P35561 | HEK293-Kir2.1, FluxOR thallium flux fluorescence; hits give low values | B-score at 10 µM | AID 1672 | 310,000 compounds, 0.85% hits;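 active = fluorescence ratio B-score at or below minus 3 SD of library scores, with starting-brightness B-score within 2 SD, cut at about -4.2 in these data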;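 also: channel flux triggered by added potassium and thallium sulfate stimulus; B-score of peak minus minimum fluorescence over baseline after thallium stimulus; more negative B-score means stronger Kir2.1 block with less thallium influx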
TRPC6 activator: activates the mouse TRPC6 cation channel; HEK293-TRPC6 membrane potential dye fluorescence; hits give high values; AID 2550; Q61143; B-score at 10 µM; 310,000 compounds, 0.13% hits;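 active = B-score of the integrated fluorescence ratio above library mean plus 3 SD, and starting fluorescence ratio within library mean plus 5 SD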;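 also: higher score means more depolarization so channel activation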
Target sequence (Q61143 whole entry, looked up): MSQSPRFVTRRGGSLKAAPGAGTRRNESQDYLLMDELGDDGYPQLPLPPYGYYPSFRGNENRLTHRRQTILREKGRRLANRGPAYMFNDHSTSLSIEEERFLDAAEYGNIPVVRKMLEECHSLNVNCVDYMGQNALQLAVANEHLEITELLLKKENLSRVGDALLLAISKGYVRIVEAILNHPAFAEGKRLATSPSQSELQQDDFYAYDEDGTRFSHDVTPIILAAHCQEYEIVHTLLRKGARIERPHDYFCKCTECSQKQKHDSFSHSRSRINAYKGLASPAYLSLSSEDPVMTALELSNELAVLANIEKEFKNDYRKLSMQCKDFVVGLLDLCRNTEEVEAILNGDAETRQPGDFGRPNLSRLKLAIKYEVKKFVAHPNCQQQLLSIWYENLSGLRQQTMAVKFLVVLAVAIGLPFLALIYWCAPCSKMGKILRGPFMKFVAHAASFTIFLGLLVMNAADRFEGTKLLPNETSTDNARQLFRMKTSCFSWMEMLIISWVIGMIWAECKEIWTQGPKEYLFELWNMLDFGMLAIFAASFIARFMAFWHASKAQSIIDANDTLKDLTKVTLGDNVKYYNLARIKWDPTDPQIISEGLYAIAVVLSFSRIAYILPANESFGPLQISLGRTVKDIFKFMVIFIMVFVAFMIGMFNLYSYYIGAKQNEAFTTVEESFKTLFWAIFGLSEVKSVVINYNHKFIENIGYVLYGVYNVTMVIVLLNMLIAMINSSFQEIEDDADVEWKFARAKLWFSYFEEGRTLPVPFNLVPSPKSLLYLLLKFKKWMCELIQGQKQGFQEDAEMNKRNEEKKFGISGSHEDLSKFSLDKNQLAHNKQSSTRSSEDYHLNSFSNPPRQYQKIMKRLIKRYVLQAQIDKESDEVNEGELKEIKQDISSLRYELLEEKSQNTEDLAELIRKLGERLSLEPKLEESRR
TRPC6 inhibitor: mouse TRPC6 channel inhibition; HEK293-TRPC6, membrane potential dye, ACh-evoked depolarization; hits give low values; B-score at 10 µM; 310,000 compounds, 1.1% hits; AID 2553;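 active = B-score under library mean minus 3 SD, initial fluorescence not abnormally high, positive integrated signal ratio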;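 also: B-score derived from integrated fluorescence ratio over the kinetic read; more negative B-score means stronger inhibition of depolarization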
TRPC4 block: TRPC4 (mouse) channel inhibition; Q9QUQ5; HEK293 TRPC4beta/mu-opioid, DAMGO-evoked Fluo4 calcium flux; hits give low values; B-score at 10 µM; 300,000 compounds, 0.39% hits; AID 2247;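 active = B-score over 3 SD under the library average, no early fluorescence shift, positive overall ratio signal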
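Test system – stable TRPC4beta/mu-opioid receptor HEK293 cells · Probe or stimulus – DAMGO, a submaximal dose followed by a maximal one · Dosing – one concentration per compound · Signal – Fluo4 calcium fluorescence by kinetic imaging, 5 s 1 Hz baseline · Evaluation – per-well B score of integrated baseline-normalized Fluo4 ratio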
TRPC4 act: activators of mouse TRPC4 channel; HEK293 TRPC4beta/mu-opioid, Fluo4 calcium fluorescence; hits give high values; B-score at 10 µM; 310,000 compounds, 0.49% hits; AID 2237;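 active = B-score above 5 SD of library B-scores, and initial fluorescence ratio not above library mean plus 5 SD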;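 also: positive B-score marks a calcium rise read as TRPC4 activation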
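Technique: kinetic Fluo4 calcium fluorescence; Test system: TRPC4beta and mu-opioid receptor HEK293 stable cells; Measure: B-scored integrated calcium fluorescence ratio; Benchmarks: low control buffer alone, high control maximal DAMGO; Schedule: 45 min room-temperature Fluo4 loading, 110 s read.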
TRPC4 potent: allosteric potentiators of mouse TRPC4 channel; B-score at 10 µM; AID 2227; Q9QUQ5; HEK293 TRPC4beta/mu-opioid, DAMGO EC20, Fluo-4 Ca2+ flux; hits give high values; 310,000 compounds, 0.42% hits;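 active = B-score of calcium response area above 5 SD of library B-scores, with initial fluorescence ratio within 5 SD of library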;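 also: B-score of integrated fluorescence ratio over time as area under calcium response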
HEK293 TRPC6 ctr: counter-screen for TRPC6 modulators: effect in parental HEK293 cells; 2,400 compounds, 51% hits; membrane potential signal change, % at 10 µM; membrane potential dye fluorescence; shares compounds with TRPC6 inhibitor; AID 488924;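 active = membrane potential signal moves up or down beyond 5 SD from buffer-only wells, on both duplicate plates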
HEK293 MPD ctr 2: second counter-screen for TRPC6 modulators: effect in parental HEK293 cells | inhibition, % at 10 µM | shares compounds with TRPC6 inhibitor | membrane potential dye fluorescence; after compound, maximal acetylcholine stimulation | 2,400 compounds, 14% hits | AID 488926;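 active = membrane potential signal drops by more than 5 SD from the mean control signal, in both duplicate plates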;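 also: plate controls were acetylcholine ECmax control wells for no effect and buffer only wells for full effect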
TRPC4 ctr mod: selectivity of TRPC6 modulators against mouse TRPC4; shares compounds with TRPC6 inhibitor; HEK293 TRPC4/mu-opioid, membrane potential fluorescence; percent change from control (negative = decrease, positive = increase), % at 10 µM; 2,400 compounds, 69% hits; AID 488927;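 active = membrane potential signal moved up or down beyond 5 SD of buffer control wells, in both duplicate plates, actives on both sides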;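 also: plate controls were assay buffer wells for no effect and DAMGO maximal-effect wells for full effect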
TRPC4 ctr inh 2: second check of whether TRPC6 modulators also affect mouse TRPC4; shares compounds with TRPC6 inhibitor; 2,400 compounds, 55% hits; HEK293 TRPC4/mu-opioid, membrane potential dye fluorescence; stimulated with maximal-effect DAMGO; inhibition, % at 10 µM;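 active = drop in membrane potential signal beyond 5 SD of the control wells in both duplicate plates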;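 also: TRPC4 counter screen for TRPC6 hits run under conditions tuned for TRPC6 not TRPC4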
TRPC6 block conf: mouse TRPC6 inhibitor confirmation | shares compounds with TRPC6 inhibitor | HEK293-TRPC6, membrane potential dye, ACh-evoked depolarization | inhibition, % at 10 µM | 3,300 compounds, 43% hits;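 active = fluorescence ratio falls more than 5 SD below the full-stimulation control mean, in both duplicate runs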;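 also: integrated fluorescence ratio of peak minus minimum over baseline after agonist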
TRPC6 act confirm: mouse TRPC6 activator confirmation; 2,800 compounds, 11% hits; HEK293-TRPC6 membrane potential dye fluorescence, FDSS; AID 488961; shares compounds with TRPC6 inhibitor; activation, % at 10 µM;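 active = ratio signal rise beyond 5 SD above unstimulated control wells' mean, seen in both duplicate runs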;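 also: plate controls were buffer EC0 wells for no effect and acetylcholine ECmax response for full effect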
Numbers without * were called inactive.

How did CC(C)OCCCN1CN(S(=O)(=O)c2cccc(Cl)c2)c2nc3ccccc3nc21 do in these assays?
Kir21 inh: -0.95; TRPC6 activator: inactive; TRPC6 inhibitor: -5.13*; TRPC4 block: inactive; TRPC4 act: inactive; TRPC4 potent: inactive; HEK293 TRPC6 ctr: inactive; HEK293 MPD ctr 2: inactive; TRPC4 ctr mod: 9.5%*; TRPC4 ctr inh 2: inactive; TRPC6 block conf: inactive; TRPC6 act confirm: inactive

What do the screens show for `Cn1nc(C(C)(C)C)c([N+](=O)[O-])c1C(=O)NC(C)(C)C`?
Kir21 inh: 0.84; TRPC6 activator: inactive; TRPC6 inhibitor: inactive; TRPC4 block: inactive; TRPC4 act: inactive; TRPC4 potent: inactive

Results for Cc1cn2c(N)c(C=C3C=C(Cl)C(=O)C(Cl)=C3)c(=O)nc2s1 ?
Kir21 inh: -7.35; TRPC6 activator: 82.6*; TRPC6 inhibitor: inactive; TRPC4 block: inactive; TRPC4 act: inactive; TRPC4 potent: inactive; HEK293 TRPC6 ctr: active; HEK293 MPD ctr 2: 198.5%*; TRPC4 ctr mod: 360.5%*; TRPC4 ctr inh 2: inactive; TRPC6 block conf: inactive; TRPC6 act confirm: 429.5%*

Results for CCN(Cc1ccccc1)S(=O)(=O)c1ccc(OC)c2ncccc12 ?
Kir21 inh: -2.13; TRPC6 activator: inactive; TRPC6 inhibitor: inactive; TRPC4 block: inactive; TRPC4 act: inactive; TRPC4 potent: inactive

What do the screens show for `O=C(Nc1scc(-c2ccccc2)c1C(=O)O)c1ccccc1F`?
Kir21 inh: -0.05; TRPC6 activator: inactive; TRPC6 inhibitor: inactive; TRPC4 block: inactive; TRPC4 act: inactive; TRPC4 potent: inactive

Results for O=C(NCCCn1ccnc1)c1cc2cc([N+](=O)[O-])ccc2oc1=O ?
Kir21 inh: -0.03; TRPC6 activator: inactive; TRPC6 inhibitor: -4.99*; TRPC4 block: inactive; TRPC4 act: inactive; TRPC4 potent: inactive; HEK293 TRPC6 ctr: -83.0%*; HEK293 MPD ctr 2: inactive; TRPC4 ctr mod: -15.0%*; TRPC4 ctr inh 2: inactive; TRPC6 block conf: inactive; TRPC6 act confirm: inactive

Results for CCOc1ccc(-c2c[n+]3c(n2-c2ccccc2)CCCCC3)cc1 ?
Kir21 inh: -0.79; TRPC6 activator: inactive; TRPC6 inhibitor: -5*; TRPC4 block: inactive; TRPC4 act: inactive; TRPC4 potent: inactive; HEK293 TRPC6 ctr: inactive; HEK293 MPD ctr 2: inactive; TRPC4 ctr mod: inactive; TRPC4 ctr inh 2: inactive; TRPC6 block conf: inactive; TRPC6 act confirm: inactive

Results for COc1ccc(Nc2nc(-c3ccccc3)nc3ccccc23)c(OC)c1 ?
Kir21 inh: -0.02; TRPC6 activator: inactive; TRPC6 inhibitor: inactive; TRPC4 block: inactive; TRPC4 act: inactive; TRPC4 potent: inactive

Results for COc1ccc(Br)cc1CN1CCN(C(=O)c2ccco2)CC1 ?
Kir21 inh: -0.32; TRPC6 activator: inactive; TRPC6 inhibitor: inactive; TRPC4 block: inactive; TRPC4 act: inactive; TRPC4 potent: inactive

How did COc1ccc(/C=N/n2c(-c3n[nH]c4c3CCC4)n[nH]c2=S)cc1 do in these assays?
Kir21 inh: 1.95; TRPC6 activator: inactive; TRPC6 inhibitor: -5.01*; TRPC4 block: inactive; TRPC4 act: inactive; TRPC4 potent: inactive; HEK293 TRPC6 ctr: inactive; HEK293 MPD ctr 2: inactive; TRPC4 ctr mod: inactive; TRPC4 ctr inh 2: inactive; TRPC6 block conf: inactive

What do the screens show for `Cc1ccc(Cn2c(=N)c(C(=O)NCc3ccco3)cc3c(=O)n4ccccc4nc32)cc1`?
Kir21 inh: 0.89; TRPC6 activator: inactive; TRPC6 inhibitor: -5.02*; TRPC4 block: inactive; TRPC4 act: 48*; TRPC4 potent: inactive; HEK293 TRPC6 ctr: inactive; HEK293 MPD ctr 2: inactive; TRPC4 ctr mod: -32.5%*; TRPC4 ctr inh 2: 38.5%*; TRPC6 block conf: 36.5%*; TRPC6 act confirm: inactive

What do the screens show for `COC(=O)c1ccccc1NC(=O)COC(=O)C1CCCCC1`?
Kir21 inh: 2.34; TRPC6 activator: inactive; TRPC6 inhibitor: -5*; TRPC4 block: inactive; TRPC4 act: inactive; TRPC4 potent: inactive; HEK293 TRPC6 ctr: 141.5%*; HEK293 MPD ctr 2: inactive; TRPC4 ctr mod: 31.0%*; TRPC4 ctr inh 2: inactive; TRPC6 block conf: 41.0%*

Results for Cc1cccc(-c2nsc(SCC(=O)Nc3nccs3)n2)c1 ?
Kir21 inh: 0.61; TRPC6 activator: inactive; TRPC6 inhibitor: -5.7*; TRPC4 block: inactive; TRPC4 act: inactive; TRPC4 potent: inactive; HEK293 TRPC6 ctr: inactive; HEK293 MPD ctr 2: inactive; TRPC4 ctr mod: inactive; TRPC4 ctr inh 2: inactive; TRPC6 block conf: inactive; TRPC6 act confirm: inactive

Results for N=c1c(C(=O)NC2CCCC2)cc2c(=O)n3ccccc3nc2n1C1CCCC1 ?
Kir21 inh: 1.37; TRPC6 activator: inactive; TRPC6 inhibitor: -10.8*; TRPC4 block: inactive; TRPC4 act: inactive; TRPC4 potent: inactive; HEK293 TRPC6 ctr: -144.0%*; HEK293 MPD ctr 2: 62.0%*; TRPC4 ctr mod: -31.0%*; TRPC4 ctr inh 2: 58.0%*; TRPC6 block conf: 55.5%*; TRPC6 act confirm: inactive

Results for CSc1ccc2c(c1)N(CCC1CCCCN1C)c1ccccc1S2 (stereo not drawn) ?
Kir21 inh: -8.24*; TRPC6 activator: inactive; TRPC6 inhibitor: -6.01*; TRPC4 block: inactive; TRPC4 act: inactive; TRPC4 potent: inactive; HEK293 TRPC6 ctr: inactive; HEK293 MPD ctr 2: 59.0%*; TRPC4 ctr mod: inactive; TRPC4 ctr inh 2: 85.0%*; TRPC6 block conf: 67.0%*; TRPC6 act confirm: inactive

Assay outcomes: PubChem, Johns Hopkins Ion Channel Center
